Measurements published in ChEMBL document CHEMBL1122005, “Quantitative structure-activity relationships of aromatic esters of 1-methyl-4-piperidinol as analgesics” (1982).
The source made the active and inactive calls. No cut-off for these calls is given here.

species on record: Mus musculus; assay: Analgesic activity of compound assayed by the mouse hotplate method was determined; format: functional
Method in brief: (§1)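 Mouse hot-plate test. Compounds were given subcutaneously as water-soluble HCl salts. The ED50 is expressed in mmol/kg, and potency is given as log(1/C), where C is the ED50 in mmol/kg.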

SMILES | Log 1/C
Cc1[nH]c(C)c(C(=O)OC2CCN(C)CC2)c1C | 1.87

species on record: Mus musculus; assay: Analgesic activity of compound assayed by the mouse hotplate method was determined as ED50.; format: functional; method in brief: as §1

SMILES | ED50 [mg/kg]
Cc1[nH]c(C)c(C(=O)OC2CCN(C)CC2)c1C | 4.9
Cc1[nH]c(C)c(C(=O)OC2CCN(Cc3ccccc3)CC2)c1C | 6.3
CCN1CCC(OC(=O)c2c(C)[nH]c(C)c2C)CC1 | 10.4
Cc1[nH]c(C)c(C(=O)OC2CCN(CCc3ccccc3)CC2)c1C | 20

species on record: Mus musculus; assay: Analgesic activity assayed with the mouse hotplate method; format: functional; method in brief: as §1

SMILES | Log 1/C
Cc1ccccc1C(=O)OC1CCN(C)CC1 | 1.48
CN1CCC(OC(=O)c2ccccc2F)CC1 | 1.41
CN1CCC(OC(=O)c2ccc([N+](=O)[O-])cc2)CC1 | 1.14
COc1cc(OC)cc(C(=O)OC2CCN(C)CC2)c1 | 1.53
CN1CCC(OC(=O)c2ccc(Cl)cc2)CC1 | 1.11
CN1CCC(OC(=O)c2ccccc2Cc2ccccc2)CC1 | 1.28
COc1ccc(C(=O)OC2CCN(C)CC2)cc1 | 1.43
CN1CCC(OC(=O)c2ccccc2)CC1 | 1.43
CN1CCC(OC(=O)c2cccc(O)c2)CC1 | 1.21
CN1CCC(OC(=O)c2ccc(F)cc2)CC1 | 1.38
Cc1cc(C)cc(C(=O)OC2CCN(C)CC2)c1 | 1.07
COc1cc(C(=O)OC2CCN(C)CC2)cc(OC)c1OC | 1.35
COc1cc(C(=O)OC2CCN(C)CC2)ccc1C | 1.4
CCCCOc1ccc(C(=O)OC2CCN(C)CC2)cc1 | 1.58
CN1CCC(OC(=O)c2ccc(-c3ccccc3)cc2)CC1 | 0.85
Cc1cc(C)c(C(=O)OC2CCN(C)CC2)cc1C | 1.17
CN1CCC(OC(=O)c2cccc(C#N)c2)CC1 | 1.39
CN1CCC(OC(=O)c2ccccc2Cl)CC1 | 1.25
Cc1cc(C)c(C(=O)OC2CCN(C)CC2)c(C)c1 | 1.55

SMILES | Log 1/C
CN1CCC(OC(=O)c2ccccc2C(F)(F)F)CC1 | 1.49
Cc1ccc(C(=O)OC2CCN(C)CC2)cc1F | 1.32
Cc1cccc(C)c1C(=O)OC1CCN(C)CC1 | 1.27
COc1cccc(C(=O)OC2CCN(C)CC2)c1 | 1.67
COc1ccc(C(=O)OC2CCN(C)CC2)cc1OC | 1.91
COc1ccccc1C(=O)OC1CCN(C)CC1 | 1.43
COc1cc(OC)c(C(=O)OC2CCN(C)CC2)c(OC)c1 | 1.47
COc1cccc(C(=O)OC2CCN(C)CC2)c1OC | 1.55
CN1CCC(OC(=O)c2ccc3c(c2)OCO3)CC1 | 1.61
CN1CCC(OC(=O)c2ccccc2[N+](=O)[O-])CC1 | 1.48
CN1CCC(OC(=O)c2ccccc2Br)CC1 | 1.21
CN1CCC(OC(=O)c2ccc(C(C)(C)C)cc2)CC1 | 1.13
Cc1ccc(C(=O)OC2CCN(C)CC2)cc1 | 1.17
CN1CCC(OC(=O)c2cccc(F)c2)CC1 | 1.26
CCOc1ccc(C(=O)OC2CCN(C)CC2)cc1 | 1.72
Cc1ccc(C)c(C(=O)OC2CCN(C)CC2)c1 | 1.36
CN1CCC(OC(=O)c2ccc(C#N)cc2)CC1 | 1.65
COc1cccc(OC)c1C(=O)OC1CCN(C)CC1 | 0.63
CN1CCC(OC(=O)c2ccc(Cl)c(Cl)c2)CC1 | 1.08

species on record: Mus musculus; assay: Analgesic activity of compound assayed by the mouse hotplate method was determined as log(1/C); Activity observed in 4-5 out of 10 mice tested; format: functional; method in brief: as §1

SMILES | Log 1/C
CN1CCC(OC(=O)c2ccccc2CCc2ccccc2)CC1 | 0.86
CN1CCC(OC(=O)c2ccccc2-c2ccccc2)CC1 | 1.52
CN1CCC(OC(=O)c2ccccc2Oc2ccccc2)CC1 | 1.24
CCOc1ccccc1C(=O)OC1CCN(C)CC1 | 1.18
Cc1ccc(C(=O)OC2CCN(C)CC2)cc1C | 1.15
CCc1ccccc1C(=O)OC1CCN(C)CC1 | 1.15

species on record: Mus musculus; assay: Relative Analgesic activity of compound to the N-methyl homologue assayed by the mouse hotplate method; format: functional

SMILES | Relative activity
Cc1[nH]c(C)c(C(=O)OC2CCN(C)CC2)c1C | 1
CN1CCC23c4c5ccc(O)c4O[C@H]2[C@@H](O)C=CC3(CC5)C1 (some centres undefined) | 1
Cc1[nH]c(C)c(C(=O)OC2CCN(Cc3ccccc3)CC2)c1C | 0.8
CCN1CCC(OC(=O)c2c(C)[nH]c(C)c2C)CC1 | 0.5
Cc1[nH]c(C)c(C(=O)OC2CCN(CCc3ccccc3)CC2)c1C | 0.3
CCN1CCC23c4c5ccc(O)c4O[C@H]2[C@@H](O)C=CC3(CC5)C1 (some centres undefined) | <0.1
CCOC(=O)C1(c2ccccc2)CCN(C)CC1 [MEPERIDINE] | 1
Oc1ccc2c3c1O[C@H]1[C@@H](O)C=CC4(CC2)CN(CCc2ccccc2)CCC314 (some centres undefined) | 6
Oc1ccc2c3c1O[C@H]1[C@@H](O)C=CC4(CC2)CN(Cc2ccccc2)CCC314 (some centres undefined) | <0.1

species on record: Mus musculus; assay: Relative Analgesic activity of compound to the N-substituted normeperidine assayed by the mouse hotplate method; format: functional

SMILES | Relative activity
CCOC(=O)C1(c2ccccc2)CCN(CCc2ccccc2)CC1 [PHENERIDINE] | 2.6
CCOC(=O)C1(c2ccccc2)CCN(Cc2ccccc2)CC1 | <0.5
CCOC(=O)C1(c2ccccc2)CCN(CCCCc2ccccc2)CC1 | 2.8
CCOC(=O)C1(c2ccccc2)CCN(C/C=C/c2ccccc2)CC1 | 40
Oc1ccc2c3c1O[C@H]1[C@@H](O)C=CC4(CC2)CN(C/C=C/c2ccccc2)CCC314 (some centres undefined) | <0.1
CCOC(=O)C1(c2ccccc2)CCN(CC)CC1 | 0.5
Oc1ccc2c3c1O[C@H]1[C@@H](O)C=CC4(CC2)CN(CCCCc2ccccc2)CCC314 (some centres undefined) | 0.3

species on record: Mus musculus; assay: Analgesic activity of compound assayed by the mouse hotplate method was determined as log(1/C); Inactive; format: functional, organism-based

SMILES | Log 1/C
Cc1cccc(C(=O)OC2CCN(C)CC2)c1 | inactive
CN1CCC(OC(=O)c2ccc(I)cc2)CC1 | inactive
CN1CCC(OC(=O)c2ccccc2C#N)CC1 | inactive
CN1CCC(OC(=O)c2cc(I)cc(I)c2I)CC1 | inactive
